In brackets after ≈: the same amount, converted by molar mass.
Experiments:
[1] = Antifungal activity against Penicillium funiculosum ATCC 36839 after 72 hrs by microdilution technique; assay type: functional; settings: Talaromyces pinophilus, ATCC 36839, 72 h
Summary of the method: (§1)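 Spores were washed off malt agar with 0.85% saline containing 0.1% Tween 80 and adjusted to about 1.0×10^5 per well. Compounds in 5% DMSO were serially diluted (0.001-1.0 mg/ml) in malt broth with inoculum. Plates were shaken at 160 rpm for 72 h at 28 °C. MIC is the lowest concentration without visible growth under a binocular microscope. Three independent experiments in duplicate.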

[2] = tested on: Trichoderma viride; assay: Antifungal activity against Trichoderma viride IAM 5061 after 72 hrs by microdilution technique; assay type: functional; settings: IAM 5061, 72 h; summary of the method: as §1
[3] = tested on: Bacillus cereus; assay: Antibacterial activity against Bacillus cereus clinical isolate after 24 hrs by iodonitrotetrazolium chloride dye based microdilution assay; assay type: functional
Summary of the method: (§2)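 Fresh overnight cultures adjusted spectrophotometrically to 1×10^5 CFU/mL, giving 1.0×10^4 CFU per well in tryptic soy broth. Compounds were dissolved in 5% DMSO and tested at 0.001-1.0 mg/ml by serial dilution; 5% DMSO was the negative control. After 24 h at 37 °C, 0.2 mg/mL INT solution was added for 30 min at 37 °C and OD read at 655 nm. MIC is the lowest concentration giving significant growth inhibition versus the positive control. Duplicates, repeated three times.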

[4] = tested on: Escherichia coli; assay: Bactericidal activity against Escherichia coli ATCC 35210 incubated for 24 hrs followed by re-plating on tryptic soy broth; assay type: functional; settings: ATCC 35210, 24 h
Summary of the method: (§3)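 Bacteria were grown in tryptic soy broth, 1.0×10^4 CFU per well, with compounds in 5% DMSO at 0.001-1.0 mg/ml for 24 h at 37 °C. Then 10 µL was subcultured into fresh TSB. MBC is the lowest concentration showing no growth after subculture, taken as 99.5% kill of the original inoculum. Duplicates, repeated three times.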

[5] = tested on: Micrococcus flavus; assay: Bactericidal activity against Micrococcus flavus ATCC 10240 incubated for 24 hrs followed by re-plating on tryptic soy broth; assay type: functional; settings: ATCC 10240, 24 h; summary of the method: as §3
[6] = tested on: Aspergillus niger; assay: Antifungal activity against Aspergillus niger ATCC 6275 after 72 hrs by microdilution technique; assay type: functional; settings: ATCC 6275, 72 h; summary of the method: as §1
[7] = tested on: Listeria monocytogenes; assay: Bactericidal activity against Listeria monocytogenes NCTC 7973 incubated for 24 hrs followed by re-plating on tryptic soy broth; assay type: functional; settings: NCTC 7973, 24 h; summary of the method: as §3
[8] = tested on: Penicillium ochrochloron; assay: Fungicidal activity against Penicillium ochrochloron ATCC 9112 incubated for 72 hrs followed by sub-culturing on broth malt medium and measured after 72 hrs; assay type: functional; settings: ATCC 9112, 72 h
Summary of the method: (§4)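 After 72 h exposure in malt broth, 2 µL from test wells was subcultured into wells holding 100 µL broth and incubated a further 72 h at 28 °C. MFC is the lowest concentration with no visible growth, taken as 99.5% kill of the original inoculum. Three independent experiments in duplicate.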

[9] = tested on: Trichoderma viride; assay: Fungicidal activity against Trichoderma viride IAM 5061 incubated for 72 hrs followed by sub-culturing on broth malt medium and measured after 72 hrs; assay type: functional; settings: IAM 5061, 72 h; summary of the method: as §4
[10] = tested on: Staphylococcus aureus; assay: Antibacterial activity against Staphylococcus aureus ATCC 6538 after 24 hrs by iodonitrotetrazolium chloride dye based microdilution method; assay type: functional; settings: ATCC 6538, 24 h; summary of the method: as §2
[11] = tested on: Aspergillus versicolor; assay: Fungicidal activity against Aspergillus versicolor ATCC 11730 incubated for 72 hrs followed by sub-culturing on broth malt medium and measured after 72 hrs; assay type: functional; settings: ATCC 11730, 72 h; summary of the method: as §4
[12] = tested on: Pseudomonas aeruginosa; assay: Antibacterial activity against Pseudomonas aeruginosa ATCC 27853 after 24 hrs by iodonitrotetrazolium chloride dye based microdilution method; assay type: functional; settings: ATCC 27853, 24 h; summary of the method: as §2
[13] = tested on: Pseudomonas aeruginosa; assay: Bactericidal activity against Pseudomonas aeruginosa ATCC 27853 incubated for 24 hrs followed by re-plating on tryptic soy broth; assay type: functional; settings: ATCC 27853, 24 h; summary of the method: as §3
[14] = tested on: Penicillium ochrochloron; assay: Antifungal activity against Penicillium ochrochloron ATCC 9112 after 72 hrs by microdilution technique; assay type: functional; settings: ATCC 9112, 72 h; summary of the method: as §1
[15] = tested on: Aspergillus fumigatus; assay: Fungicidal activity against Aspergillus fumigatus ATCC 1022 incubated for 72 hrs followed by sub-culturing on broth malt medium and measured after 72 hrs; assay type: functional; settings: ATCC 1022, 72 h; summary of the method: as §4
[16] = tested on: Listeria monocytogenes; assay: Antibacterial activity against Listeria monocytogenes NCTC 7973 after 24 hrs by iodonitrotetrazolium chloride dye based microdilution method; assay type: functional; settings: NCTC 7973, 24 h; summary of the method: as §2
[17] = tested on: Escherichia coli; assay: Antibacterial activity against Escherichia coli ATCC 35210 after 24 hrs by iodonitrotetrazolium chloride dye based microdilution method; assay type: functional; settings: ATCC 35210, 24 h; summary of the method: as §2
[18] = tested on: Aspergillus ochraceus; assay: Antifungal activity against Aspergillus ochraceus ATCC 12066 after 72 hrs by microdilution technique; assay type: functional; settings: ATCC 12066, 72 h; summary of the method: as §1
[19] = tested on: Aspergillus ochraceus; assay: Fungicidal activity against Aspergillus ochraceus ATCC 12066 incubated for 72 hrs followed by sub-culturing on broth malt medium and measured after 72 hrs; assay type: functional; settings: ATCC 12066, 72 h; summary of the method: as §4
[20] = tested on: Enterobacter cloacae; assay: Bactericidal activity against Enterobacter cloacae incubated for 24 hrs followed by re-plating on tryptic soy broth; assay type: functional; summary of the method: as §3
[21] = tested on: Aspergillus versicolor; assay: Antifungal activity against Aspergillus versicolor ATCC 11730 after 72 hrs by microdilution method; assay type: functional; settings: ATCC 11730, 72 h; summary of the method: as §1
[22] = tested on: Staphylococcus aureus; assay: Bactericidal activity against Staphylococcus aureus ATCC 6538 incubated for 24 hrs followed by re-plating on tryptic soy broth; assay type: functional; settings: ATCC 6538, 24 h; summary of the method: as §3
[23] = tested on: Bacillus cereus; assay: Bactericidal activity against Bacillus cereus clinical isolate incubated for 24 hrs followed by re-plating on tryptic soy broth; assay type: functional; summary of the method: as §3
[24] = tested on: Micrococcus flavus; assay: Antibacterial activity against Micrococcus flavus ATCC 10240 after 24 hrs by iodonitrotetrazolium chloride dye based microdilution method; assay type: functional; settings: ATCC 10240, 24 h; summary of the method: as §2
[25] = tested on: Salmonella typhimurium; assay: Bactericidal activity against Salmonella typhimurium ATCC 13311 incubated for 24 hrs followed by re-plating on tryptic soy broth; assay type: functional, Salmonella enterica subsp. enterica serovar Typhimurium; settings: Salmonella enterica, ATCC 13311, 24 h; summary of the method: as §3
[26] = tested on: Penicillium cyclopium; assay: Antifungal activity against Penicillium verrucosum var. cyclopium food isolate after 72 hrs by microdilution technique; assay type: functional; summary of the method: as §1
[27] = tested on: Enterobacter cloacae; assay: Antibacterial activity against Enterobacter cloacae clinical isolate after 24 hrs by iodonitrotetrazolium chloride dye based microdilution method; assay type: functional; summary of the method: as §2
[28] = Fungicidal activity against Penicillium funiculosum ATCC 36839 incubated for 72 hrs followed by sub-culturing on broth malt medium and measured after 72 hrs; assay type: functional; settings: Talaromyces pinophilus, ATCC 36839, 72 h; summary of the method: as §4
[29] = tested on: Aspergillus niger; assay: Fungicidal activity against Aspergillus niger ATCC 6275 incubated for 72 hrs followed by sub-culturing on broth malt medium and measured after 72 hrs; assay type: functional; settings: ATCC 6275, 72 h; summary of the method: as §4
[30] = tested on: Aspergillus fumigatus; assay: Antifungal activity against Aspergillus fumigatus ATCC 1022 after 72 hrs by microdilution technique; assay type: functional; settings: ATCC 1022, 72 h; summary of the method: as §1
[31] = tested on: Salmonella typhimurium; assay: Antibacterial activity against Salmonella typhimurium ATCC 13311 after 24 hrs by iodonitrotetrazolium chloride dye based microdilution method; assay type: functional, Salmonella enterica subsp. enterica serovar Typhimurium; settings: Salmonella enterica, ATCC 13311, 24 h; summary of the method: as §2
[32] = tested on: Penicillium cyclopium; assay: Fungicidal activity against Penicillium verrucosum var. cyclopium food isolate incubated for 72 hrs followed by sub-culturing on broth malt medium and measured after 72 hrs; assay type: functional; summary of the method: as §4

MIC [1] | MIC [2] | MIC [3] | MIC [6] | MIC [10] | MIC [12] | MIC [14] | MIC [16] | MIC [17] | MIC [18] | Structure (SMILES) | MBC [4] | MBC [5] | MBC [7] | MFC [8] | MFC [9] | MFC [11] | MBC [13] | MFC [15] | MFC [19] | MBC [20] | also measured
2.75 ×10⁻² mM | 1.1 ×10⁻² mM | 27.5 µM (≈ 15 µg/mL) | 2.02 ×10⁻² mM | 27.5 µM (≈ 15 µg/mL) | 27.5 µM (≈ 15 µg/mL) | 2.75 ×10⁻² mM | 27.5 µM (≈ 15 µg/mL) | 27.5 µM (≈ 15 µg/mL) | 1.47 ×10⁻² mM | Cc1ccc2c(c1)-c1c(ssc1=S)C(C)(C)N2C(=O)CSc1nn(-c2ccccc2)c(=S)s1 | 55 µM (≈ 30 µg/mL) | 55 µM (≈ 30 µg/mL) | 55 µM (≈ 30 µg/mL) | 5.5 ×10⁻² mM | 1.47 ×10⁻² mM | 44 ×10⁻² mM | 55 µM (≈ 30 µg/mL) | 22 ×10⁻² mM | 2.75 ×10⁻² mM | 55 µM (≈ 30 µg/mL) | MIC [21]: 22 ×10⁻² mM; MBC [22]: 55 µM (≈ 30 µg/mL); MBC [23]: 55 µM (≈ 30 µg/mL); MIC [24]: 27.5 µM (≈ 15 µg/mL); MBC [25]: 55 µM (≈ 30 µg/mL); MIC [26]: 22 ×10⁻² mM; MIC [27]: 27.5 µM (≈ 15 µg/mL); MFC [28]: 5.5 ×10⁻² mM; MFC [29]: 5.5 ×10⁻² mM; MIC [30]: 8.24 ×10⁻² mM; MIC [31]: 27.5 µM (≈ 15 µg/mL); MFC [32]: 44 ×10⁻² mM
1.59 ×10⁻² mM | 0.8 ×10⁻² mM | 29.8 µM (≈ 15 µg/mL) | 1.59 ×10⁻² mM | 29.8 µM (≈ 15 µg/mL) | 29.8 µM (≈ 15 µg/mL) | 0.4 ×10⁻² mM | 29.8 µM (≈ 15 µg/mL) | 29.8 µM (≈ 15 µg/mL) | 1.59 ×10⁻² mM | COc1ccc2c(c1)-c1c(ssc1=S)C(C)(C)N2C(=O)CSc1nc2ccccc2s1 | 59.7 µM (≈ 30 µg/mL) | 59.7 µM (≈ 30 µg/mL) | 59.7 µM (≈ 30 µg/mL) | 0.8 ×10⁻² mM | 1.59 ×10⁻² mM | 2.98 ×10⁻² mM | 59.7 µM (≈ 30 µg/mL) | 2.98 ×10⁻² mM | 2.98 ×10⁻² mM | 59.7 µM (≈ 30 µg/mL) | MIC [21]: 1.59 ×10⁻² mM; MBC [22]: 59.7 µM (≈ 30 µg/mL); MBC [23]: 59.7 µM (≈ 30 µg/mL); MIC [24]: 29.8 µM (≈ 15 µg/mL); MBC [25]: 59.7 µM (≈ 30 µg/mL); MIC [26]: 1.59 ×10⁻² mM; MIC [27]: 29.8 µM (≈ 15 µg/mL); MFC [28]: 2.98 ×10⁻² mM; MFC [29]: 2.98 ×10⁻² mM; MIC [30]: 1.59 ×10⁻² mM; MIC [31]: 29.8 µM (≈ 15 µg/mL); MFC [32]: 2.98 ×10⁻² mM
4.41 ×10⁻² mM | 3.23 ×10⁻² mM | 44.1 µM (≈ 15 µg/mL) | 4.41 ×10⁻² mM | 88.1 µM (≈ 30 µg/mL) | 88.1 µM (≈ 30 µg/mL) | 4.41 ×10⁻² mM | 176 µM (≈ 59.9 µg/mL) | 132 µM (≈ 45 µg/mL) | 2.35 ×10⁻² mM | COc1cc2c(c([N+](=O)[O-])c1)NC(C)(C)c1ssc(=S)c1-2 | 176 µM (≈ 59.9 µg/mL) | 176 µM (≈ 59.9 µg/mL) | 352 µM (≈ 120 µg/mL) | 8.81 ×10⁻² mM | 4.41 ×10⁻² mM | 8.81 ×10⁻² mM | 176 µM (≈ 60 µg/mL) | 35.2 ×10⁻² mM | 4.41 ×10⁻² mM | 176 µM (≈ 59.9 µg/mL) | MIC [21]: 4.41 ×10⁻² mM; MBC [22]: 176 µM (≈ 59.9 µg/mL); MBC [23]: 88.1 µM (≈ 30 µg/mL); MIC [24]: 132 µM (≈ 44.9 µg/mL); MBC [25]: 352 µM (≈ 120 µg/mL); MIC [26]: 6.46 ×10⁻² mM; MIC [27]: 88.1 µM (≈ 30 µg/mL); MFC [28]: 8.81 ×10⁻² mM; MFC [29]: 8.81 ×10⁻² mM; MIC [30]: 17.6 ×10⁻² mM; MIC [31]: 176 µM (≈ 60 µg/mL); MFC [32]: 17.6 ×10⁻² mM

— ChEMBL document CHEMBL4393701, “Appendix A. dithioloquinolinethiones as new potential multitargeted antibacterial and antifungal agents: Synthesis, biological evaluation and molecular docking studies” (2019)
